Reference: the array DNA melting data of Ke et al. (doi:10.1101/2024.01.08.574731)

What was measured:
[1] = melting temperature; fluorescence melt of hairpins on a sequencing array, two-state fit, raised by 9.35 °C to match UV melts; conditions: sodium 0.088 M
In short: (§1)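 Two-state fits, bootstrapped, provided melting temperature and folding enthalpy from Cy3 fluorescence normalised to pre-quench Cy3 and to control constructs. Library hairpins with annealed Cy3 and quencher oligos were imaged on a sequenced MiSeq flow cell in 50 mM Na-HEPES pH 8.0, 25 mM NaCl, at 2.5 °C intervals up to 60 °C. Four replicates were combined with inverse-variance weighting. A 9.35 °C upward shift was applied to fitted temperatures to match UV melts.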

[2] = folding enthalpy; higher = less favourable; fluorescence melt of hairpins on a sequencing array, two-state fit; conditions: sodium 0.088 M
In short: as §1

Row | Sequence | Tm [1] [°C] | folding enthalpy [2] [kcal/mol]
1 | GGCGTGGGAAACCACACC ((.((((....)))).)) | 50.5 | -35.3
2 | GATCCACGAAAGTGCATC (((.(((....))).))) | 32.8 | -16.1
3 | CGGTACGGAAACGTCCG (((.(((....)))))) | 47.7 | -20.9
4 | GAATGCGAAAGCAACTTC ((((((....)))..))) | 36 | -13
5 | GCTGGCGGAAACGCCAAC (.(((((....))))).) | 43.7 | -11.2
6 | GCTTAGCGAAAGCAAGGC ((.(.((....)).).)) | 38.1 | -13.5
7 | GATCTTGACAAAGATC ((((((....)))))) | 52.7 | -44
8 | GATCTTGCATAAGATC ((((((....)))))) | 50.9 | -39.9
9 | GGGATCGAAAGATCACCC ((((((....)))..))) | 51.1 | -13.4
10 | GATCAGTTTCCTGATC ((((((....)))))) | 50.9 | -35
11 | GATCTGTCCCCAGATC ((((((....)))))) | 47.9 | -37.5
12 | GCTATCGAAAGATCCAGC ((((((....)))..))) | 26.1 | -13.3
13 | GGTTCGGGAAACTGAGCC ((.((.(....).)).)) | 39.3 | -27.1
14 | GATCAGAAGTCTGATC ((((((....)))))) | 49 | -30
15 | GTTGCCGAAAGGCGAAAC ((((((....)))..))) | 33.2 | -9.33
16 | GATGGCGAAAGCCAAATC ((((((....)))..))) | 33.9 | -9.36
17 | GATCCTGACGAGGATC ((((((....)))))) | 56.9 | -36.4
18 | GCGGACGAAAGTCCTCGC ((((((....)))..))) | 51.2 | -14.4
19 | GCTTTGGGAAACTAAAGC (((((.(....).))))) | 44.3 | -27.4
20 | GGGAGGCCGAAAGGCCCC (((..(((....)))))) | 56.6 | -9.7
21 | GCTTACGAAAGTACTAGC ((((((....)))..))) | 31.8 | -13.6
22 | GGGATCGAAAGATGCCC ((((((....))).))) | 50.3 | -46.8
23 | GACGCTGGAAACAGCACC (..((((....))))..) | 30 | -11.1

Row | Sequence | Tm [1] [°C] | folding enthalpy [2] [kcal/mol]
24 | GCTGTAGGAAACTACAAC (.(((((....))))).) | 30.9 | -19.2
25 | GGCTCGGGAAACTGGGCC (((.(.(....).).))) | 48.9 | -36.7
26 | GCGCACCGAAAGGTCCGC (((.(((....))).))) | 55.6 | -37.8
27 | GCTTATGAAAATAAGC ((((((....)))))) | 51.6 | -31.8
28 | GATCTACTACTAGATC ((((((....)))))) | 37.5 | -31.4
29 | GGTTTTCGAAAGAACACC (((.(((....))).))) | 42.8 | -35.5
30 | GGTGAGGGAAACCTTGCC ((..(((....)))..)) | 41.8 | -21.7
31 | GTTCGCGAAAGCGGCAAC ((((((....)))..))) | 26.8 | -10.2
32 | GATCTAGTGCTAGATC ((((((....)))))) | 44.3 | -31.1
33 | GCCATCGCGAAAGCGGGC (((..(((....)))))) | 53.9 | -17.4
34 | GATCATAACATGATC ((((((...)))))) | 50.3 | -37
35 | GCCATCGAAAGATCTGGC ((((((....)))..))) | 36.1 | -25.9
36 | GGAGAAGGAAACTCCTCC ((((.((....)).)))) | 36 | -22.6
37 | GGCTCCCGAAAGGGTGCC (((.(((....))).))) | 67.6 | -40
38 | GAGCTGAAAAGCTC (((((....))))) | 57.2 | -27.2
39 | GATCCATGTCTGGATC ((((((....)))))) | 50.5 | -40.9
40 | GCACGGCGAAAGCCCGGC ((..(((....)))..)) | 50.1 | -15.4
41 | GAGACCGAAAGGTCGCTC ((((((....)))..))) | 69.1 | -14.3
42 | GTAGCCGAAAGGCTGTAC ((((((....)))..))) | 31.2 | -9.24
43 | GAGGCGGGAAACCACCCC (.((.((....)).)).) | 27.8 | -13.6
44 | GCGTTGGGAAACCAATGC ((.((((....)))).)) | 54.3 | -43.2
45 | GTAAGCGAAAGCTGCTAC ((((((....)))..))) | 41 | -12.7
46 | GCGTATGTACGC ((((....)))) | 54.8 | -22.4

Row | Sequence | Tm [1] [°C] | folding enthalpy [2] [kcal/mol]
47 | GATCTTGTCAAAGATC ((((((....)))))) | 54.8 | -41.9
48 | GATCCCCTCGGGATC ((((((...)))))) | 61.4 | -35.6
49 | GTAAGTCGAAAGACGTAC (((.(((....))).))) | 47.1 | -15.2
50 | GATCGCCGGCGCGATC ((((((....)))))) | 61.1 | -34.1
51 | GTACCCGAAAGGGCGTAC ((((((....)))..))) | 34.2 | -14.3
52 | GCCGACGGAAACGCCAGC ((.(.((....)).).)) | 33.8 | -13.3
53 | GTCTTGGGAAACCGAGAC ((((.((....)).)))) | 49.9 | -33
54 | GCGGGAATCCGC ((((....)))) | 68.3 | -27.9
55 | GTGGACGAAAGTCCCCAC ((((((....)))..))) | 37.2 | -8.05
56 | GATGCCGGAAACGGCACC (.(((((....))))).) | 44.5 | -9.72
57 | GGGTGGGGAAACTCACCC (((((.(....).))))) | 55.4 | -49.8
58 | GTATTAGAAATAATAC ((((((....)))))) | 31.9 | -22.2
59 | GGCCCCGGAAACAGGGCC (((((.(....).))))) | 58.2 | -43.7
60 | GAGGTGACGAAAGTCCTC (((..(((....)))))) | 34.9 | -17.6
61 | GCTCGCGAAAGCGAGAGC ((((((....)))..))) | 66.7 | -9.87
62 | GGCATCGAAAGATTGGCC ((((((....)))..))) | 44.2 | -22.2
63 | GTCCTTCGAAAGAAAGAC (((.(((....))).))) | 34.4 | -19.1
64 | GATCATCTTCATGATC ((((((....)))))) | 47.3 | -37.2
65 | GATCCATATTGGATC ((((((...)))))) | 51.7 | -37.3
66 | GATACCGGAAACGGTGTC ((.((((....)))).)) | 52.1 | -28.8
67 | GTTTTTACGAAAGTAAAC (((..(((....)))))) | 29.9 | -17.1
68 | GAAGCAGGAAACCGCTTC (((((.(....).))))) | 47.1 | -30.4
69 | GATCACACTCGTGATC ((((((....)))))) | 57.4 | -40.6

Row | Sequence | Tm [1] [°C] | folding enthalpy [2] [kcal/mol]
70 | GTAGGCTCGAAAGAGTAC (((..(((....)))))) | 29.2 | -10.6
71 | GCTTTGCGAAAGCAGTGC ((..(((....)))..)) | 38.4 | -13.8
72 | GACTTCGGAAACGGAGTC ((((.((....)).)))) | 49.4 | -39
73 | GAGCGCGAAAGCGTACTC ((((((....)))..))) | 44.4 | -12.1
74 | GATTACGCGAAAGCGATC (((..(((....)))))) | 21.4 | -6.5
75 | GATCAGCTACTGATC ((((((...)))))) | 49.1 | -35.2
76 | GCTAATGGAAACATTGGC ((.((((....)))).)) | 45.6 | -41.2
77 | GATCTAAAATAGATC ((((((...)))))) | 38.6 | -17.1
78 | GATAAACGAAAGTTGATC (((.(((....))).))) | 39.4 | -23.4
79 | GGCCCCGGAAACGGAGCC (((.(((....))).))) | 56.6 | -31.1
80 | GTTTCCGAAAGGAGAAAC ((((((....)))..))) | 32.5 | -16.8
81 | GGAGCCGCGAAAGCGTCC (((..(((....)))))) | 30.7 | -10.9
82 | GATCCTGATAGGATC ((((((...)))))) | 53.2 | -31.6
83 | GATCTGATATCAGATC ((((((....)))))) | 51 | -40.1
84 | GCTAAGCGAAAGCCGAGC (((..((....))..))) | 42.2 | -19.1
85 | GCGTTGTGACGC ((((....)))) | 59 | -31.6
86 | GGATCCGAAAGGAGTTCC ((((((....)))..))) | 32.8 | -14.8
87 | GATCACTGGTGTGATC ((((((....)))))) | 58 | -36.7
88 | CGCTGCGGAAACGCTGCG (((.(((....))).))) | 69.2 | -30.7
89 | GCTAGCGAAAGCTTGAGC ((((((....)))..))) | 41.2 | -13.5
90 | GCTTAAGGAAACTTAGGC ((.((((....)))).)) | 36.3 | -23
91 | GGAAGATCGAAAGATTCC (((..(((....)))))) | 29.8 | -13.4
92 | GCATACGAAAGTATTGC ((((((....))).))) | 45.7 | -25.1
